Source: ChEMBL document CHEMBL4825713, “Promising Non-cytotoxic Monosubstituted Chalcones to Target Monoamine Oxidase-B” (ACS Med Chem Lett, 2021)

Assays:
[1] = target: T1, Amine oxidase [flavin-containing] B (Homo sapiens, UniProt P27338); assay: Reversible inhibition of recombinant human MAO-B using kynuramine as substrate at 4 times Ki incubated for 20 mins
T1 sequence (P27338 whole entry): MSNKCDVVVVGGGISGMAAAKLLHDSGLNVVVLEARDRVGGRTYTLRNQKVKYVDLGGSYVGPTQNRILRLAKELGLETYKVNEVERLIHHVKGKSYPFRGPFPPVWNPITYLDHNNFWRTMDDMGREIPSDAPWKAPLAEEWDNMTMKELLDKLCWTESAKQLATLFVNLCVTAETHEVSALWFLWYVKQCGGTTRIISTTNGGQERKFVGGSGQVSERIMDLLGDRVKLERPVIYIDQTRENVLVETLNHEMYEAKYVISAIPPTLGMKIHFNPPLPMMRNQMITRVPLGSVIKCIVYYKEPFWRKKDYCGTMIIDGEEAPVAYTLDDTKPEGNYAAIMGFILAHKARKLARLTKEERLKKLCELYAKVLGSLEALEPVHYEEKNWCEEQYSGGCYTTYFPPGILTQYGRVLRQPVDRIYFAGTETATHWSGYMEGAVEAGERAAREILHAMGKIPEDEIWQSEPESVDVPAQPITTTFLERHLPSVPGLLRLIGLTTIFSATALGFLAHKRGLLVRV

[2] = target: T1, Amine oxidase [flavin-containing] B; assay: Competitive inhibition of recombinant human MAO-B expressed in baculovirus infected BTI cells using varying concentration of kynuramine as substrate at 5 to 40 nM by Lineweaver-burk plot analysis; conditions: dose 5-40 nM
In short: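 Initial velocities of human recombinant MAO-B measured at varied kynuramine concentrations, without inhibitor and with inhibitor at 5–40 nM. Data plotted as Lineweaver–Burk double reciprocals (1/v0 vs 1/[S]). Inhibition mode assigned from which intercept changes, x-intercept (−1/Km) versus y-intercept (1/Vmax). Mean ± SD of three independent experiments.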

Structure (SMILES)	inhibition (INH) [1]	inhibition (INH) [2]
O=C(/C=C/c1ccccc1[N+](=O)[O-])c1ccccc1	Active	
O=C(/C=C/c1ccccc1)c1cccc(C(F)(F)F)c1	Active	Active
O=C(/C=C/c1ccccc1)c1ccc(C(F)(F)F)cc1	Active	
